Sampled rows, rich in hits. Any-hit rate of the full collection: about 3.9%.
CRFBP-R2 agonist: CRF-BP/CRF-R2 complex agonism. HEK293 CRF-R2/CRF-BP, calcium dye fluorescence (FLIPR); percent of saturating CRF peptide response. activation, % at 13.2 µM. actives 0.46% (n = 350,000);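 active = activation of at least 50%, plus an integration ratio under a set limit after plate pattern correction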;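 note: plate controls were neutral control wells without compound for no effect and CRF at EC100 for full effect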
TAAR1 ag: agonists of human TAAR1. Q96RJ0. CHO RD-HGA16 TAAR1, Fluo-8 calcium fluorescence; vehicle wells 0%, saturating PEA agonist 100%. activation, % at 3 µM. actives 0.99% (n = 360,000);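 active = activation above the mean activation of all test compounds in the run plus 3 SD, cut at about 38% in these data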
Target sequence (Q96RJ0 whole entry, looked up): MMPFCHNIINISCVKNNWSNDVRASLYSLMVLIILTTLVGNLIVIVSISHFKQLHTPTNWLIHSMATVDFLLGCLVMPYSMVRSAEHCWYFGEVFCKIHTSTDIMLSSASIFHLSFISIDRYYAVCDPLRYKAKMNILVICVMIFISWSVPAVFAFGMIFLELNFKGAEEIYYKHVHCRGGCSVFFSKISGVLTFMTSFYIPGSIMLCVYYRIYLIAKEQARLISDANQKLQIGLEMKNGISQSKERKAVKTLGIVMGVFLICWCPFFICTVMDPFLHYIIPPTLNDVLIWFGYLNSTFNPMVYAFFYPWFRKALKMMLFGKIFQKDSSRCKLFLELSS
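Signal – calcium-sensitive Fluo-8 signal, excitation 470-495, emission 515-575 nm · System – RD-HGA16 (CHO) cells co-expressing Gα16 and hTAAR1 · Incubation – 17-24 h seeding, 75 min 37 °C dye, 30 min RT · Compound dosing – 3 µM single concentration · Repeats – no replicates (n 1)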
TMEM16A act: activators or potentiators of mouse TMEM16A chloride channel; HEK293 TMEM16A/YFP-H148Q/I152L, iodide quench fluorescence; stronger effect = lower value; B-score at 10 µM; actives 0.3% (n = 340,000);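 active = fluorescence-ratio B-score plate-corrected deviation score at least 3 library SD below zero, with starting fluorescence score within 5 deviations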;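 note: channel opened by trigger with iodide after compound preincubation; score built on the fluorescence ratio of max minus min over baseline; more negative score means more quench and so TMEM16A activation or potentiation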
CRFBP-R2 block: antagonists of CRF-binding protein/CRF-R2 receptor complex. HEK293 CRF-R2/CRF-BP, CRF-induced calcium fluorescence. inhibition, % at 11.8 µM. actives 0.59% (n = 350,000). AID 588475;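 active = inhibition of the ligand-induced calcium signal above about 50% at the single tested concentration, limit read from the data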
TAAR1 antag: antagonists of human TAAR1. inhibition, % at 3 µM. actives 1.5% (n = 360,000). AID 624466. Q96RJ0. CHO RD-HGA16 TAAR1, Fluo-8 calcium fluorescence, antagonist;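 active = inhibition above a per-plate cutoff, the mean inhibition of test compounds on that plate plus 3 SD, cut at about 49% in these data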;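 note: 0% = DMSO plus EC80 beta-PEA response and 100% = DMSO alone without agonist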
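Test system: hTAAR1-expressing CHO RD-HGA16 cells, Gα16-coupled; Probe or stimulus: EC80 β-phenethylamine stimulus; Compound dosing: single nominal final test compound concentration of 3 µM; Timing: 140 s kinetic read after compound, 140 s after agonist; Signal: Fluo-8 calcium-sensitive fluorescence; Measure: % inhibition of agonist calcium response; Controls: DMSO and EC80 PEA controls.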
ANO1 block: inhibitors of mouse TMEM16A calcium-activated chloride channel. normalized B-score (activity score, 25-100; higher = stronger inhibition) at 10 µM. Q8BHY3. AID 588511. actives 1.2% (n = 310,000). HEK293 TMEM16A/YFP iodide influx fluorescence, ionomycin;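 active = ratio plate-corrected score three or more library SD toward inhibition, starting fluorescence score within five deviations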;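 note: score derived from kinetic fluorescence span divided by baseline fluorescence per well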
An asterisk follows results filed as active; i = inactive; · = no result shown.

SMILES | CRFBP-R2 agonist | TAAR1 ag | TMEM16A act | CRFBP-R2 block | TAAR1 antag | ANO1 block
CCOC(=O)C1(CCOc2ccccc2)CCN(Cc2cccc(-n3cccn3)c2)CC1 | 3 | 3 | i | -23 | -8 | 25*
O=C(COC(=O)c1cc(=O)[nH]c2ccc(Br)cc12)c1ccccc1 | 0 | 41* | i | -135 | 26 | i
COc1ccc(S(=O)(=O)N2CCC(C(=O)N3CCc4ccccc4C3)CC2)cc1 | 0 | 24 | -12* | 13 | 16 | i
COc1ccc(CC(N)c2csc(NC(=O)Nc3ccc(OC)cc3)n2)cc1 (stereo not given) | · | 25 | · | · | 26 | ·
Cc1cccc(C)c1N1CCN(C(=O)c2ccc3c(c2)OCO3)CC1 | 0 | 4 | i | 61* | 8 | i
COc1cccc(-c2nc(NC(C)C)c3ccccc3n2)c1O | -3 | 9 | i | 7 | 37 | i
COc1ccc(-c2cc(C(=O)OCC(=O)NC3CC3)c3ccccc3n2)cc1 | 0 | 19 | i | -5 | -11 | ·
CSc1ccccc1NC(=O)N1CCCC(C(=O)c2ccc3c(c2)OCO3)C1 (stereo not given) | -1 | 1 | i | -11 | -17 | i
CC(=O)N1CCN(C(=O)c2cccc(S(=O)(=O)N3CCOCC3)c2)CC1 | 4 | 8 | i | 9 | -21 | ·
Cc1ccc(N(C)S(=O)(=O)c2cccc(C(=O)OCC(=O)c3c(N)n(C)c(=O)n(C)c3=O)c2)cc1 | 8 | 18 | i | -25 | 66* | ·
O=C(CC(NC(=O)OCc1ccccc1)C(=O)OCc1ccccc1)OCc1ccccc1 (stereo not given) | 6 | 3 | i | 88* | 59* | ·
C[C@@H]1CCCCCCCCC(=O)OCCN(C(=O)OC(C)(C)C)[C@H](C)CCCCCCCCC(=O)OCCN(C(=O)OC(C)(C)C)[C@H](C)CCCCCCCCC(=O)OCCN1C(=O)OC(C)(C)C | 2 | · | · | 5 | · | ·
O=C(CSc1nnc(Cn2nnc3ccccc32)o1)N(Cc1ccc(Cl)cc1)c1ccccc1 | 4 | 18 | i | -15 | 29 | 100*
O=C(NCc1cccc(F)c1)C1CCC(=O)N(C2CC2)C1 (stereo not given) | 0 | 1 | i | -3 | -12 | i
COc1cc(/C=N\NC(=O)c2ccc(Cn3nc([N+](=O)[O-])c(Cl)c3C)o2)ccc1O | 15 | 12 | i | 21 | 49* | i
Cc1ccc(S(=O)(=O)N2CCN(C(=O)c3cc(=O)[nH]c4ccccc34)CC2)c(C)c1 | 1 | 20 | i | -4 | 51* | i
CCc1nnc(NC(=O)C2Cc3ccccc3CN2S(=O)(=O)CC)s1 (stereo not given) | -1 | 0 | i | -6 | 10 | i
O/C(=C\c1nc2ccccc2nc1/C=C(\O)c1ccccc1)c1ccccc1 | 0 | · | i | 84* | · | i
CC(=O)N1CCOc2ccc(S(=O)(=O)NCCc3cccc(C)c3)cc21 | 1 | 47* | i | 6 | 8 | i
CC(CC(=O)NCc1ccc(Cl)cc1)c1ccccc1 (stereo not given) | -1 | 1 | i | 17 | -9 | i
CCCc1nnc(SCC(=O)Nc2cccc(C(F)(F)F)c2)o1 | -1 | 6 | i | 4 | -6 | i
Cc1ccc(Oc2ccc(C(=O)NCc3ccncc3)cc2)cc1 | 2 | 1 | i | 79* | 0 | ·
CCOc1ccccc1N1CCN(C(=O)CSc2ccc3c(c2)OCCO3)CC1 | 0 | 15 | i | -4 | 51* | ·
COc1ccc(N(C)S(=O)(=O)c2ccc(Cl)c(C(=O)NNC(=O)c3ccccc3O)c2)cc1 | 0 | 4 | i | 0 | 16 | ·
Cc1ccc(S(=O)(=O)CCC(=O)OCC(=O)Nc2cc(S(=O)(=O)N3CCOCC3)ccc2C)cc1 | 0 | 8 | i | -5 | -36 | i
C=CCC[C@@H](Cc1ccc(F)cc1)C(=O)OC[C@@H](NC(=O)[C@H](CC=C)CC(=O)N(CCO)Cc1ccccc1)c1ccccc1 | 1 | 4 | i | 3 | 61* | ·
COc1ccc(NC(=O)CN2CCC3(O)CCCCC3C2c2cc(OC)ccc2OC)cc1 (stereo not given) | -1 | 10 | i | 51* | 22 | i
COCCNC(=O)C(=O)c1c(-c2ccccc2)[nH]c2ccccc12 | 0 | 0 | i | 7 | -15 | i
